Laboratory results as given in ChEMBL document CHEMBL1145310, “Isothiazolopyrimidines and isoxazolopyrimidines as novel multi-targeted inhibitors of receptor tyrosine kinases” (Bioorg Med Chem Lett, 2006).

Key:
[1] = AUC in mouse at 10 mg/kg, po; format: ADME, organism-based; design: dose 10 mg/kg, route oral; details: plasma
In short: (§1)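 Mouse pharmacokinetics: single intravenous dose of 3 mg/kg and single oral dose of 10 mg/kg. Half-life, volume of distribution at steady state, clearance, oral bioavailability and oral AUC were determined.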

[2] = Oral bioavailability in mouse at 10 mg/kg, po; details: in vivo
[3] = Half life in mouse at 3 mg/kg, iv; format: ADME, organism-based; design: dose 3 mg/kg, route intravenous; details: in vivo; in short: as §1
Angiopoietin-1 receptor = Angiopoietin-1 receptor (Homo sapiens, UniProt Q02763); assay: Inhibition of TIE2
Chain of Angiopoietin-1 receptor (Q02763 whole entry): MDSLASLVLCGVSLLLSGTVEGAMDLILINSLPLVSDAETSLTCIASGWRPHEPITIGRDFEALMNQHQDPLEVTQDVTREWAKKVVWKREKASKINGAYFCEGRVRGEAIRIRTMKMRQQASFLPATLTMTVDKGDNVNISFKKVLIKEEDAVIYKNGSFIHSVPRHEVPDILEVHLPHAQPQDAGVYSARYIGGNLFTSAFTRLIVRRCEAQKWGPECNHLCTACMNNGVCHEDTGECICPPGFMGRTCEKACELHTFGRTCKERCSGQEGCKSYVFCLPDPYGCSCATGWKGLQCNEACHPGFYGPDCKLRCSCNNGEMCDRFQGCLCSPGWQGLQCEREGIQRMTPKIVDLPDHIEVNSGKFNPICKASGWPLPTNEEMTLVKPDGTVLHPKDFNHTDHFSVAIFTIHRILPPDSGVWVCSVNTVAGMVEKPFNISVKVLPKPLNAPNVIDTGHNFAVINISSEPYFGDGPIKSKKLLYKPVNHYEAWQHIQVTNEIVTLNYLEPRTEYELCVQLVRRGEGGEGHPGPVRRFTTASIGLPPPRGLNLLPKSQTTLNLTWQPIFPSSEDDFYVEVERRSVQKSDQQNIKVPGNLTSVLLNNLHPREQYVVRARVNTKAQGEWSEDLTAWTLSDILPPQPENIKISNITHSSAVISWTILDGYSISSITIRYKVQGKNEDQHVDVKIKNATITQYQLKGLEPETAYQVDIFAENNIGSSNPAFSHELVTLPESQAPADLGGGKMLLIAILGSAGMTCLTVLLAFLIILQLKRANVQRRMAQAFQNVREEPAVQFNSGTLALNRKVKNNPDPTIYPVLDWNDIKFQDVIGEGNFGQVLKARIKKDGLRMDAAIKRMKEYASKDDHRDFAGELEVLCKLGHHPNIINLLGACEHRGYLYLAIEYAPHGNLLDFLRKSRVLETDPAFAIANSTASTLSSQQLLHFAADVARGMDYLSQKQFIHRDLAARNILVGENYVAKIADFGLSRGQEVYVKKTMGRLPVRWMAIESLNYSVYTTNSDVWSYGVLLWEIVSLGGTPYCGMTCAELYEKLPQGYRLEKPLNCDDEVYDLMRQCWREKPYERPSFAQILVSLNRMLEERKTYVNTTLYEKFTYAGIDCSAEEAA
In short: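 Kinase enzymatic assays run separately for each target. Each IC50 came from seven inhibitor concentrations, with every assay point determined in duplicate.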

[4] = Clearance in mouse at 3 mg/kg, iv; format: ADME, organism-based; design: dose 3 mg/kg, route intravenous; details: in vivo
[5] = Volume of distribution in mouse at 3 mg/kg, iv; format: ADME, organism-based; design: dose 3 mg/kg, route intravenous; details: in vivo, read-out: Vdss
[6] = biological target: Vascular endothelial growth factor receptor 2 (Homo sapiens, UniProt P35968); assay: Inhibition of KDR
Chain of Vascular endothelial growth factor receptor 2 (P35968 whole entry): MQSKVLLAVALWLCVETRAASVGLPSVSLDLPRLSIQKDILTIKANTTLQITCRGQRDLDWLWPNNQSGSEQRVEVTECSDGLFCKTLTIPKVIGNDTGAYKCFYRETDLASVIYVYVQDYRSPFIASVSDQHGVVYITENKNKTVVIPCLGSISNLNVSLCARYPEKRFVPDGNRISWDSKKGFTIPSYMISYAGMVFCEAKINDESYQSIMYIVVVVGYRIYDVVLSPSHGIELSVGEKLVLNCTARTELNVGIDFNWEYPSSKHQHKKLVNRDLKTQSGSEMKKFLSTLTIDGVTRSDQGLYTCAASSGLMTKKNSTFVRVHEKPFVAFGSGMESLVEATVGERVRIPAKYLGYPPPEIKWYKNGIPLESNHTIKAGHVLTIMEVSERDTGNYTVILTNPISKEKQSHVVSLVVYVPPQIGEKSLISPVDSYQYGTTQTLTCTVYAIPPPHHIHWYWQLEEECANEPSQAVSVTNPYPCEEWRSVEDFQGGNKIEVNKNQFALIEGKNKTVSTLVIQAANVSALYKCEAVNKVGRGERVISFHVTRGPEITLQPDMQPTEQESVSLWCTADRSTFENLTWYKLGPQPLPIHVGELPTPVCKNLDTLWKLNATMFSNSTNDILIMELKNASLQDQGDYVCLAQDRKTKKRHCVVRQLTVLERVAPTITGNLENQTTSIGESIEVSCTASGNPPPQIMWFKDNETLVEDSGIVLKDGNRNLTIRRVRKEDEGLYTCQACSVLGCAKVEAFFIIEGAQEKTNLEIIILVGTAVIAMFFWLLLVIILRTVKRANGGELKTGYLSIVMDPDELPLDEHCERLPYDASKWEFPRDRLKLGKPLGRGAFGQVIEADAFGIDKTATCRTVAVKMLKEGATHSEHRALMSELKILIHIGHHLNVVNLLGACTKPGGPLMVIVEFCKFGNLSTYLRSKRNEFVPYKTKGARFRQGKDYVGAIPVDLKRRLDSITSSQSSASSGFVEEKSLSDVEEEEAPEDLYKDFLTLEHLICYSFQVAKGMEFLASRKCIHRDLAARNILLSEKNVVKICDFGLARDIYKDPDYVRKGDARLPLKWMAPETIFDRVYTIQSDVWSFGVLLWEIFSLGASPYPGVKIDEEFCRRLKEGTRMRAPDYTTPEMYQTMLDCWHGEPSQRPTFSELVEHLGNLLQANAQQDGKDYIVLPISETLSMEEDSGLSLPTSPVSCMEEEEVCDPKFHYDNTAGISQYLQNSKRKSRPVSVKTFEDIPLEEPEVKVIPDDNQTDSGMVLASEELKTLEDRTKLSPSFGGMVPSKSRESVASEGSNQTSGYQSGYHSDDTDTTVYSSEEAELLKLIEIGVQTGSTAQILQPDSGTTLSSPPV

[7] = biological target: Mast/stem cell growth factor receptor Kit (Homo sapiens, UniProt P10721); assay: Inhibition of CKIT
Chain of Mast/stem cell growth factor receptor Kit (P10721 whole entry): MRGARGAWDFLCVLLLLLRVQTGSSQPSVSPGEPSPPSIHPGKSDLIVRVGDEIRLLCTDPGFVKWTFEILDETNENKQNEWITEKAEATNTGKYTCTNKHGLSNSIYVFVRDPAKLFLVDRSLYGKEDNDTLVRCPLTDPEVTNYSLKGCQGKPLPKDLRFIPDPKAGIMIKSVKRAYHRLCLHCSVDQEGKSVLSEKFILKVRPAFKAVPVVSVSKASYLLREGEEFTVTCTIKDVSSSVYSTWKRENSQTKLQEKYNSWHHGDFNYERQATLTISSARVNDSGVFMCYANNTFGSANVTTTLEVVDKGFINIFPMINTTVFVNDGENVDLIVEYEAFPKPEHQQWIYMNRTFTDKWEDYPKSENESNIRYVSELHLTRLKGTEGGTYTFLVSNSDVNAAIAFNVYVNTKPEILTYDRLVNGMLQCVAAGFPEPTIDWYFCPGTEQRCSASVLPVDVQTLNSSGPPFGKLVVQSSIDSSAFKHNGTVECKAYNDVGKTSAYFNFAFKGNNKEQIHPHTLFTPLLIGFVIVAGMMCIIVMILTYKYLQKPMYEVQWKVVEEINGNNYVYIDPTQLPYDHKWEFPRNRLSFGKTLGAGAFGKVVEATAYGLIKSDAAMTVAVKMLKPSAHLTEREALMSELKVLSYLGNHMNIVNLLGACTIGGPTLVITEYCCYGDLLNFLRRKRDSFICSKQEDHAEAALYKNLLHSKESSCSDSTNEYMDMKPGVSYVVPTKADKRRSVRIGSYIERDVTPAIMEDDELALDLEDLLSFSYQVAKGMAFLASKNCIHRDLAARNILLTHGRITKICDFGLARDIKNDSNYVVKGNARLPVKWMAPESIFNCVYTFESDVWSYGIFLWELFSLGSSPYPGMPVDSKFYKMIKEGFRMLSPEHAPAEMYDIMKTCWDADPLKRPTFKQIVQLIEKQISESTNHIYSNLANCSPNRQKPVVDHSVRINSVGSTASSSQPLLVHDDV

[8] = biological target: Vascular endothelial growth factor receptor 3 (Homo sapiens, UniProt P35916); assay: Inhibition of FLT4
Chain of Vascular endothelial growth factor receptor 3 (P35916 whole entry): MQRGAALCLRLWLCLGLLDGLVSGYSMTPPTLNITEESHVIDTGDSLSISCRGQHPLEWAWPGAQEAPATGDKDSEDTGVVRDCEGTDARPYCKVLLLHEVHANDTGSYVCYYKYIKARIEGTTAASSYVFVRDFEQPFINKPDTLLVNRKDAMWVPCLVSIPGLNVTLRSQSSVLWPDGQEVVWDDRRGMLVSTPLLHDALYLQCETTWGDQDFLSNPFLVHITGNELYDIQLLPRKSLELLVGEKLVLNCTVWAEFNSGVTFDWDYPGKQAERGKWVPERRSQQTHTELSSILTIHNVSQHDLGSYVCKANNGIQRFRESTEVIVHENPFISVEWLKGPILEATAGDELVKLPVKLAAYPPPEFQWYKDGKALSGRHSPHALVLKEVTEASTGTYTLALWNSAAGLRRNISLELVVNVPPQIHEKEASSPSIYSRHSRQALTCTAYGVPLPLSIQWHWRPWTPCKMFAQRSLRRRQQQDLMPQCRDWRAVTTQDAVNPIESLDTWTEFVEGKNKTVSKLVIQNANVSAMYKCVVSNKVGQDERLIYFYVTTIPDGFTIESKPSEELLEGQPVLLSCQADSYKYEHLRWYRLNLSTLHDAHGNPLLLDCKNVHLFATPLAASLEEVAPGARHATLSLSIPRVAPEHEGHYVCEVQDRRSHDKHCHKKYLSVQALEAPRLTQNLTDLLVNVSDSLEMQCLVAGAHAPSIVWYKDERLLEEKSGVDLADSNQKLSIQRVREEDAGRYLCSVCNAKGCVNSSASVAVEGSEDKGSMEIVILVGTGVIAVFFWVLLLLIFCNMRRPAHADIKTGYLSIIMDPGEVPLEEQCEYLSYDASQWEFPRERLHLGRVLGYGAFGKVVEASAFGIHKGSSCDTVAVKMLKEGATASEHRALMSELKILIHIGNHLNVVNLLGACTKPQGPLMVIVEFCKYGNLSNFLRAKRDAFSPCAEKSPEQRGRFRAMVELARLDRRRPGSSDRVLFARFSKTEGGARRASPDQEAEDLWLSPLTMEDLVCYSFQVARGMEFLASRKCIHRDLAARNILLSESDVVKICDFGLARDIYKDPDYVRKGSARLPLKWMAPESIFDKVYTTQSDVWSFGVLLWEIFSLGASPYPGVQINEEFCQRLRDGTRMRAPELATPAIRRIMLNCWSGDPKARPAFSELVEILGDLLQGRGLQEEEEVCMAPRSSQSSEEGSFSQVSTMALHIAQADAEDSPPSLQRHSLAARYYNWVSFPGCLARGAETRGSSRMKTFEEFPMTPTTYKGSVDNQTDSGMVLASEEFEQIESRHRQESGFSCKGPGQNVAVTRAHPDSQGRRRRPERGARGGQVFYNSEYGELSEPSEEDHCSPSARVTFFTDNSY

[9] = biological target: Vascular endothelial growth factor receptor 1 (Homo sapiens, UniProt P17948); assay: Inhibition of FLT1

Compound	AUC [1] [µM·h]	bioavailability [2] [%]	half-life [3] [min]	IC50 (Angiopoietin-1 receptor) [nM]	clearance [4] [mL/min/kg]	Vd [5] [L/kg]	IC50 [6] [nM]	IC50 [7] [nM]	IC50 [8] [nM]	IC50 [9] [nM]
Cc1ccc(F)c(NC(=O)Nc2ccc(-c3nsc4ncnc(N)c34)cc2)c1	2.7	48	12	19	75	1.19	–	–	–	–
Nc1ncnc2snc(-c3ccc([N+](=O)[O-])cc3)c12	–	–	–	–	–	–	> 50000	–	–	–
Cc1cccc(NC(=O)Nc2ccc(-c3csc4ncnc(N)c34)cc2)c1	14	65	42	–	–	–	–	–	–	–
Cc1cc(C)c2oc(Nc3ccc(-c4noc5ncnc(N)c45)cc3)nc2c1	–	–	–	–	–	–	> 50000	–	–	–
Nc1ncnc2snc(-c3ccc(NC(=O)Nc4cc(C(F)(F)F)ccc4F)cc3)c12	–	–	–	22	–	–	–	28	23	75
Nc1ncnc2onc(-c3ccc(NC(=O)c4ccccc4)cc3)c12	–	–	–	–	–	–	> 50000	–	–	–
Cc1cccc(NC(=O)Nc2ccc(-c3nsc4ncnc(N)c34)cc2)c1	9.1	56	36	415	26.7	1.36	–	11	4	79
Nc1ncnc2snc(-c3ccc(NC(=O)Nc4cccc(C(F)(F)F)c4)cc3)c12	–	–	–	28	–	–	–	18	< 3	39
